# From PubChem BioAssay
# This is a sample that favours compounds with a hit; in the whole collection about 3.7% have one here.
# KCC2 mod: modulates chloride dependent transport by human KCC2; Q9H2X9; KCC2 cells, thallium flux FluoZin-2 fluorescence; B-score of Tl+ flux slope (higher = more flux/activation; lower = inhibition) at 10 µM; hit rate 2.2% among 190,000;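 active means thallium flux slope and its plate-corrected score both differing from the plate sample mean at a set confidence after two filtering rounds, in either direction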;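 further: slope of fluorescence scaled to starting intensity during 10 to 20 s after thallium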
# DTT redox prof: compounds producing H2O2 with reducing agent – biochemical, NIH compound library profiling, artefact control for MLSCN library redox annotation, primary screen | DTT-dependent redox cycling H2O2, phenol red/HRP absorbance; 100% = 100 µM peroxide control, 0% = buffer | hit rate 0.03% among 200,000 | activation, % at 10 µM;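 active means activation of at least 50% relative to the plate's high and low controls in the primary single-dose screen; inactive means activation below 50%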;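 further: compound incubated with DTT at 0.8 mM final as the reducing agent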
# MT stabilizer: microtubule stabilization, imaging screen; HeLa tubulin immunostaining HCS, 24 h; share of cells brighter than vehicle mean+2SD; % tubulin-high responders, % at 10 µM; hit rate 0.83% among 200,000; AID 2205;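 active means plate Z-score above 3 for both tubulin-high and condensed-nucleus cell shares, with cell loss under 80%, at 10 µM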;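 further: anti alpha tubulin signal scored within the nucleus-defined area of each cell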
# b-catenin transl: modulators of beta-catenin nuclear translocation | HeLa beta-catenin nuclear translocation, immunofluorescence imaging | nuclear translocation activity, % at 5 µM | hit rate 0.3% among 190,000 | AID 1665;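 active means nuclear translocation activity above 50% at 5 µM, with a well cell count of 50 or more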;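 further: per-cell ratio of nuclear to cytoplasmic median beta-catenin stain intensity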
#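 System: Human HeLa cells, endogenous beta-catenin | Compound dosing: 5 µM primary, 0.02–20 µM confirmation | Timing: 24 h compound exposure at 37°C, 5% CO2 | Measured by: Fluorescence imaging of beta-catenin antibody stain plus DAPI | Read-out basis: % activation of per-cell nuclear versus cytoplasmic median beta-catenin signal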
# ROMK mod: modulates human ROMK potassium channel activity | hit rate 2% among 130,000 | Tet-inducible ROMK, thallium flux fluorescence; actives lie on both sides | AID 1918 | P48048 | B-score at 10 µM;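 active means signal ratio slope over the read window, or its plate-corrected B-score, at least 3 SD from the plate mean, either direction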;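 further: B-score of the F/F0 ratio slope over 7 to 12 s after thallium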
# Numbers stand for hits; 0 = inactive; - = no result given.
SMILES,KCC2 mod,DTT redox prof,MT stabilizer,b-catenin transl,ROMK mod
CCCc1nc2sc3c(SCC(=O)NCc4ccco4)ncnc3c2c2c1CCC2,0,0,15,77,0
CCCCCCCNC1=CC(=O)CC(c2ccccc2)C1 (configuration not stated),0,0,12,0,-
CCCCCOc1ccc(NC(=O)CSc2cccc3cccnc23)cc1,5.4,0,0,0,-
Cc1cc(Cl)c(OCCCCNC(C)(C)C)c(Br)c1,0,0,0,0,0
CC(C(=O)Nc1ccccc1-c1ccccc1)N(C)Cc1nc2ccccc2c(=O)[nH]1 (configuration not stated),0,0,24,0,0
Cc1ccc(C2c3c(oc4ccc(Cl)cc4c3=O)C(=O)N2CCCN2CCOCC2)o1 (configuration not stated),6.58,0,0,0,-
N#C/C(=N\Nc1cccc([N+](=O)[O-])c1)C(=O)c1ccc(Br)cc1,-6.8,0,0,0,3.1
COCCCn1c(=S)[nH]c2c(sc3ccccc32)c1=O,57,0,0,0,5.3
O=C(O)c1cccc(Nc2cc(Cl)c3nonc3c2[N+](=O)[O-])c1,0,0,0,0,0
COc1ccc(C2=Nn3c(nnc3-c3ccccc3OC)SC2)cc1OC,0,0,16.5,58.0,-
CCOc1ccc(NC(=NCc2ccc3c(c2)OCO3)SC2CC(=O)N(c3ccc(OCC)cc3)C2=O)cc1 (configuration not stated),0,0,25,0,0
Cc1ccc(C2=NNC3(CCOC(C)(C)C3)S2)cc1 (configuration not stated),25,0,0,0,2.5
CC(C)=NNC(=O)c1c(O)c2ccccc2[nH]c1=O,0,-,-,0,-
NCC(=O)Nc1ccc(Cl)cc1C(=O)c1ccc[nH]1,0,-,-,0,-
Cc1ccc(S(=O)(=O)CC(=O)Nc2nc(-c3ccccc3)cs2)cc1,-,0,0,-,0
CC(C)CC(NC(=O)C(CO)NC(=O)C1CCC(=O)N1)C(N)=O (configuration not stated),0,0,0,0,0
CCOc1cccc2cc(-c3cn4cc(C)ccc4n3)c(=O)oc12,0,0,42.3,0,-
O=C(N/N=C/c1ccc2c(c1)OCO2)c1ccc(Br)o1,0,0,0,0,-
CN(c1ccccc1)S(=O)(=O)c1ccc(Cl)c(C(=O)Nc2nc3ccccc3[nH]2)c1,0,0,0,0,0
COc1ccc(C/C(C)=N/NC(=S)Nc2ccccc2)cc1,32,0,0,-,0
Oc1cccc(NC(=S)N=Nc2c(O)[nH]c3ccccc23)c1,0,-,-,0,0
COc1ccc(N2CCN(C(=O)CCc3ccc(S(=O)(=O)NC(C)(C)C)cc3)CC2)cc1,0,-,-,0,-
Cc1ccccc1C(=O)NNC(=S)NC(=O)c1ccccc1,29.6,0,0,0,2.33
Cc1ccc(-c2cc(C(=O)N/N=C/C(Br)=C/c3ccccc3)n[nH]2)o1,0,0,12,0,0
O=C(N(c1ccccc1)c1ccccc1)N(c1ccccc1)c1ccccc1,0,-,-,0,-
SMILES,KCC2 mod,DTT redox prof,MT stabilizer,b-catenin transl,ROMK mod
CCN1/C(=C/c2ccc3cccc(C)c3[n+]2CC)Sc2ccccc21,-,0,0,-,-
O=C(Nc1nnc(-c2ccc(F)cc2)o1)c1cc(Cl)sc1Cl,54,0,0,0,3.2
Cc1ccc(-c2nc3cc(N)ccc3o2)cc1,0,0,0,0,-
Clc1ccc(CN(Cc2ccc(Cl)cc2)c2nn[nH]n2)cc1,-5.9,0,0,0,0
O=c1[nH]c2cc3c(cc2cc1CN(Cc1ccco1)C(=S)NCC1CCCO1)OCCO3 (configuration not stated),0,0,22,0,0
COn1c(=O)c(-c2cccs2)[n+]([O-])c2ccccc21,0,0,0,0,-
COc1ccc(NC(=O)Cn2c(-c3ccccc3)cn(-c3ccc(C)cc3)c2=O)cc1,0,0,0,-,0
CCOC(=O)C1=NN(C(=O)c2ccc(C)cc2)C(O)(c2ccc(Cl)cc2)C1 (configuration not stated),121,0,0,0,2.8
Cc1sc2nc(C3CC3)nc(SCC(=O)N3CC(=O)Nc4ccccc43)c2c1C,12,0,0,-,-
Fc1cccc2sc(Nc3nnc(-c4ccco4)o3)nc12,33,0,0,0,5.1
C=CCN1C=C/C(=C\C=C(C#N)C#N)c2ccccc21,0,0,0,-,-
CCOc1ccc2cc(C#N)c(SCC(=O)NC(C)CC)nc2c1 (configuration not stated),0,0,44.1,0,0
Cc1ccccc1NCC(=O)N/N=C/C(Br)=C/c1ccccc1,0,0,26,0,0
Cc1ccc2[nH]c(=O)c(CN(CC3CCCO3)C(=S)Nc3ccccc3)cc2c1 (configuration not stated),0,0,12,0,0
O=C(Nc1ccccc1)N(C1=NCCCCS1)c1cccc2ccccc12,0,0,0,0,-
